Shown are actives, neighbours in structure and some others; about 4% of the full set was active somewhere.
FAS-TE inh – FAS thioesterase (human) inhibition | AID 602261 | actives 0.67% (n = 360,000) | P49327 | recombinant FAS-TE, OMFH fluorogenic substrate, fluorescence endpoint | inhibition, % at 15 µM;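 active = compounds whose normalised, plate-corrected inhibition of enzyme fluorescence in the single-dose primary screen is 50% or more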;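 also: 0% = DMSO with enzyme and 100% = substrate without enzyme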
iPSC survival up – increases survival of single human iPS cells; actives 0.044% (n = 360,000); hiPSC single-cell survival, ATPlite luminescence; 100% = ROCK inhibitor wells, 0% = DMSO; AID 602274; survival enhancement, % at 20 µM; in the data active = survival enhancement above about 18%;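 also: cells exposed to compounds for 16 hours before the ATP read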
Cardio protect – myocardial damage modulation in H9c2 cells; actives 0.63% (n = 360,000); H9c2 cardiomyocytes, H2O2 injury protection, ATPLite, 2 h; AID 588492; protection from H2O2 cell death, % at 20 µM;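 active = compounds giving at least 50% protection of heart cells from peroxide-induced death in the single-dose screen, raw or plate-pattern-corrected value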;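 also: 0% = DMSO wells with peroxide and 100% = DMSO wells without peroxide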
Arr AP2 block – blocks beta-arrestin peptide binding to AP2 adaptin; FITC-arrestin peptide / GST-AP2 beads, flow cytometry; AP2 beta2 appendage carries R879A mutation; inhibition, % at 10 µM; actives 0.31% (n = 340,000); AID 504490;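 active = inhibition above a set limit, near 3 SD of compounds lacking own fluorescence, cut at about 54% in these data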;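 also: plate controls were DMSO wells for no effect and 5 µM unlabelled arrestin peptide for full effect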
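Test system: GST-tagged AP2 beta2-adaptin appendage (R879A) on 4 µm glutathione beads; also added: fluorescein-tagged arrestin peptide at 50 nM final; timing: 12 min plus 1 h, RT; signal: flow cytometry, FL1 (488/535 nm); read-out: percent drop in bead-associated FITC signal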
NR3A LBD binder – modulators (binders) of human NR3A ligand-binding domain. NR3A LBD differential scanning fluorimetry, Tm shift; 0% = protein alone, 100% = glycine-bound protein. AID 1259313. actives 2.5% (n = 340,000). Tm shift relative to glycine control, % at 25 µM;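 active = melting temperature shift of at least 10% of the positive control shift, at one fixed dose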
SENP1 inh – blocks the human SENP1 SUMO protease catalytic domain | recombinant SENP1 catalytic domain, CyPet-SUMO1-YPet FRET cleavage | inhibition, % at 10 µM | actives 0.21% (n = 360,000) | AID 624204;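 active = inhibition at least 30% at 10 µM, raw YFP signal under a set limit, fluorescence ratio 0.5 to 1.5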;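 also: 0% = enzyme with DMSO and 100% = no enzyme wells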
Target sequence (Q9P0U3 419-644 limits assumed): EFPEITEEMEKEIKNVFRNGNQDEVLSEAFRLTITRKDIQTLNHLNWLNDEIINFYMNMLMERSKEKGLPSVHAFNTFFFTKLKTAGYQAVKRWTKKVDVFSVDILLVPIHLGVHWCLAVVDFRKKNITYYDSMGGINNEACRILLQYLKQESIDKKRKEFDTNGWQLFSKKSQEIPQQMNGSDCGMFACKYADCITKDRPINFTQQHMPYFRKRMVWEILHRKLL
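System: Recombinant human SENP1 catalytic domain, His6-tagged | Incubation: Enzyme reaction for 50 min at room temperature, dark | Medium: Tris pH 8 with BME, BSA, NP40 and catalase | Also added: 25 nM SUMO1 FRET substrate | Compound: 10 µM single point, 0.5% DMSO | Measured by: FRET fluorescence in CFP and YFP emission channels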
* = called active by the depositor; . = no result shown.

SMILES	FAS-TE inh	iPSC survival up	Cardio protect	Arr AP2 block	NR3A LBD binder	SENP1 inh
C[C@@H]1CN([C@H](C)CO)C(=O)c2c(c3ccccc3n2C)-c2ccccc2CO[C@H]1CN(C)Cc1ccc(Oc2ccccc2)cc1	20	1	-16	.	.	1
Cc1nnc(SCC(=O)Nc2cccc(S(=O)(=O)N3CCCCC3)c2)s1	-4	0	4	19	4	1
CCOc1ccccc1-c1ccc(C(=O)NCc2ccc(Cl)cc2)o1	33	-3	.	.	.	0
COc1cc(-c2cc(C(=O)Nc3ccncc3)c3ccccc3n2)cc(OC)c1OC	1	0	50	-7	-2	1
CN(C)CCCN1c2ccccc2Sc2ccccc21	2	-3	50*	2	0	0
Cc1cccc(C)c1NC(=O)CN(Cc1ccccc1)Cc1ccccc1	17	-2	-4	.	.	0
Cc1cc(O)c(-c2cc(C(=O)Nc3cccnc3)[nH]n2)cc1C	-3	-1	11	32	27*	0
CNC(=O)N(O)C1N(NC(=O)Nc2ccccc2)C(=S)SC1(C)C (stereo not drawn)	-14	0	4	-7	0	-2
COc1ccccc1NC(=O)N(C)C[C@@H]1OCc2cn(nn2)CCCC(=O)N([C@H](C)CO)C[C@H]1C	-4	2	7	.	.	0
CCOC(=O)c1c(-c2ccc(C)cc2)csc1NC(=O)C1CCCO1 (stereo not drawn)	22	0	-4	-3	10*	1
CC(=O)Nc1ccc(Nc2cc(C)c3ccccc3n2)cc1	4	-1	-2	-8	13*	-1
Cc1ccc(NC(=O)c2cc(-c3ccccc3)n[nH]2)cc1	-2	0	-4	1	10*	0
Cc1cc(C(=O)N2CCCC(N3CCN(c4cccc(C(F)(F)F)c4)CC3)C2)no1 (stereo not drawn)	2	2	-1	33	20*	2
COc1ccc(Nc2nc3ccccc3nc2NS(=O)(=O)c2cccs2)c(OC)c1	-7	-1	-12	9	-4	-1
CC(C)(O)CC[C@@H](O)[C@](C)(O)C1CC[C@@]2(O)C3=CC(=O)[C@@H]4C[C@@H](O)[C@@H](O)C[C@]4(C)C3CC[C@]12C (stereo partly drawn)	-5	-2	2	1	10*	1
O=C(CCn1c(=O)oc2ccccc21)N(Cc1ccccc1)c1ccccc1	20	5	73*	21	1	3
CC(=O)Nc1ccc2nc(-c3cccn3C)[nH]c2c1	-5	0	4	-13	-2	-1
O=C(O)Cc1ccc(NC(=O)c2ccc3c(c2)C(=O)N(CC2CCCO2)C3=O)cc1 (stereo not drawn)	-7	1	-1	-15	11*	-1
CC1CCCCC1NC(=O)/C(C#N)=C/c1ccc2c(c1)OCCO2 (stereo not drawn)	.	.	.	.	13*	.
O=C(CCc1ccccc1)NC(NC(=S)Nc1ccc(Br)cc1)C(Cl)(Cl)Cl (stereo not drawn)	4	0	-17	-1	14*	1
N#CCCn1cc(C(=O)Nc2ccc([N+](=O)[O-])cc2)c(-c2cc3ccccc3o2)n1	6	0	-14	-6	14*	3
CCOc1ccc(NC(=O)CN(C)C(=O)C(C)Oc2ccc(Cl)cc2)cc1OCC (stereo not drawn)	-2	0	2	46	-1	1
O=C(O)c1ccc(N2C(=O)/C(=C/C=C/c3ccccc3)SC2=S)cc1	1	-1	-1	3	4	7
CCOc1ccc(/C=C/C(=O)Nc2cccc(C(C)=O)c2)cc1	-4	0	-9	-7	29*	-1
O=C(O)c1ccc(NC(=S)NC(=O)c2ccc3ccccc3c2)cc1	-2	0	-2	46	17*	-1
SMILES	FAS-TE inh	iPSC survival up	Cardio protect	Arr AP2 block	NR3A LBD binder	SENP1 inh
CC(Sc1nc2ccccc2s1)C(=O)Nc1ccc2c(c1)OCO2 (stereo not drawn)	-2	2	-9	-4	0	0
O=C(Nc1ccccc1F)c1ccc2sc([C@@H]3O[C@H](CO)[C@H](O)[C@H](O)[C@H]3O)nc2c1	-1	1	2	.	.	2
Cc1nn(-c2ccccc2)c(N2CCCC2)c1/C=N/NC(=O)c1cc(-c2cccnc2)nc2ccccc12	36	-1	59*	9	0	1
Nc1nonc1N/N=C\c1ccccc1	1	0	0	4	18*	1
O=S(=O)(Nc1ccc(O)c(Sc2nc3ccccc3s2)c1)c1ccc(Cl)cc1	12	1	-7	12	16*	1
COc1ccc(/C=C(/NC(=O)c2ccc(OC)c(OC)c2)C(=O)NCCc2c[nH]c3ccccc23)cc1	-3	-1	0	4	1	-1
CCN1CCN(c2ccc(S(=O)(=O)N3CCOCC3)cc2NC(=O)C(C)Oc2ccc(F)cc2)CC1 (stereo not drawn)	-5	0	7	-12	-1	-1
CC(CN1CCCCC1)NC(=O)c1scnc1-c1ccccc1 (stereo not drawn)	-2	-1	-3	.	.	1
CC(=O)Nc1cc(-c2ccc(C(=O)N3CCOCC3)cc2)cn2c(-c3ccc(C(C)=O)cc3)cnc12	2	-2	76*	.	.	-8
COc1cc(/C=C/c2nnc3c4ccccc4ncn23)cc(OC)c1OC	8	0	68*	-2	-1	-2
C=CCc1cccc(CNc2nc3ccccc3n2C(C)C)c1O	38	2	-19	-3	11*	3
COc1ccc(OC)c(C(=O)c2ccc(C(=O)c3cc(OC)ccc3OC)cc2)c1	30	0	-5	0	20*	0
Cn1c(N)c(C(=O)COC(=O)c2cc(S(=O)(=O)N3CCCCC3)ccc2Cl)c(=O)n(C)c1=O	11	-1	14	3	-29	1
Cn1c(=O)c(C(=O)NNC(=O)c2ccccc2Cl)c(O)c2ccccc21	4	1	14	24	-2	2
C(=C\c1ccccc1)/CN1CCN(C(c2cc3ccccc3o2)c2nnnn2C2CCCCC2)CC1 (stereo not drawn)	25	-1	-10	.	.	-8
CN(C)CCCNc1nc2cc(-c3cnn(C)c3)sc2c(=O)n1C	-4	3	2	.	.	-2
O=c1cc(CN2CCN(S(=O)(=O)c3cccc(Cl)c3)CC2)c2ccc(O)cc2o1	12	1	54*	7	-4	-24
Nc1c(N(CCCO)C(=O)CCCN2C(=O)c3cccc4cccc(c34)C2=O)c(=O)[nH]c(=O)n1Cc1ccccc1	-4	0	6	9	0	-6
Cc1ccc(NC(=O)COC(=O)Cc2c[nH]c3ccccc23)cc1F	11	0	2	10	14*	0
C/C(=N\Nc1nc(C)cc(C)n1)c1ccc(C)o1	-8	0	2	4	-1	3
Cc1ccc(C(O)c2ncc(-c3ccccc3Cl)[nH]2)cc1F (stereo not drawn)	1	-1	-7	.	.	1
